Assay results taken from ChEMBL document CHEMBL4177575 (Bioorg Med Chem, 2017).
The source made the active and inactive calls. No cut-off for these calls is given here.

Tests used:
A549 [1] = experiment: Cytotoxicity against human A549 cells assessed as reduction in cell viability incubated for 72 hrs by MTT assay; type: functional, cell-based
How it was run: (§1)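 Cells grown in MEM with 10% FBS; about 4×10^3 cells per well, pre-incubated 24 h at 37 °C in 5% CO2, then exposed to compound for 72 h. Seven concentrations, threefold serial dilution from 100 ug/mL initial. MTT at 5 µg/mL terminal concentration for 4 h; formazan dissolved in DMSO, absorbance read at 492 nm against 630 nm reference. IC50 is the average of two determinations.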

MCF7 = experiment: Cytotoxicity against human MCF7 cells assessed as reduction in cell viability incubated for 72 hrs by MTT assay; type: functional, cell-based; how it was run: as §1
[2] = target: RAF proto-oncogene serine/threonine-protein kinase (Homo sapiens, UniProt P04049); experiment: Inhibition of CRAF (unknown origin) incubated for 10 mins using FAM-labeled peptide and ATP by mobility shift assay
Chain of RAF proto-oncogene serine/threonine-protein kinase (P04049 whole entry): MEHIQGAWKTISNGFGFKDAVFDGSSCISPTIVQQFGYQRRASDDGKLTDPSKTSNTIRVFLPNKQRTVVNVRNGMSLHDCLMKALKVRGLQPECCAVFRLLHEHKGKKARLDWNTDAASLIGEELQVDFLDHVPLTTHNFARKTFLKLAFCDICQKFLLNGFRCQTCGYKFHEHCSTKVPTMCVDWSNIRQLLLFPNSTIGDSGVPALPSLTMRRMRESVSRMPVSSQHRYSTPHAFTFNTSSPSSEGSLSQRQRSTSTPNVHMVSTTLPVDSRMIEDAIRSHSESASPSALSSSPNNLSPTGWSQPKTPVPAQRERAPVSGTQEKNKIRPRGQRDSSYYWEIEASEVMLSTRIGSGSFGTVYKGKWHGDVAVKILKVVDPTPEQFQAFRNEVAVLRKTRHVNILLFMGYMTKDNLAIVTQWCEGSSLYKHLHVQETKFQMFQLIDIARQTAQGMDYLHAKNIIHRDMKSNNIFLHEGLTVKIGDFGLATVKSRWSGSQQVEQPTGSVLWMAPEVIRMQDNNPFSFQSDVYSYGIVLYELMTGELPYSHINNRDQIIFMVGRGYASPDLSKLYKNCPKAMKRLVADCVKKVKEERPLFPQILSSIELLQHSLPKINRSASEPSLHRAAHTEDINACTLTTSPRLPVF
How it was run: (§2)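 Mobility shift assay in 384-well plates. Compound, diluted from a 500 μM DMSO stock, preincubated with enzyme 10 min at room temperature. FAM-labelled peptide and ATP then added and the reaction run at 28 °C. Stopped with EDTA-containing buffer and read on Caliper. Inhibition = (max−conversion)/(max−min)×100, with DMSO wells as max and enzyme-free wells as min.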

[3] = target: T1, Receptor-type tyrosine-protein kinase FLT3 (Homo sapiens, UniProt P36888); experiment: Inhibition of FLT3 (unknown origin) incubated for 10 mins using FAM-labeled peptide and ATP by mobility shift assay
T1 sequence (P36888 whole entry): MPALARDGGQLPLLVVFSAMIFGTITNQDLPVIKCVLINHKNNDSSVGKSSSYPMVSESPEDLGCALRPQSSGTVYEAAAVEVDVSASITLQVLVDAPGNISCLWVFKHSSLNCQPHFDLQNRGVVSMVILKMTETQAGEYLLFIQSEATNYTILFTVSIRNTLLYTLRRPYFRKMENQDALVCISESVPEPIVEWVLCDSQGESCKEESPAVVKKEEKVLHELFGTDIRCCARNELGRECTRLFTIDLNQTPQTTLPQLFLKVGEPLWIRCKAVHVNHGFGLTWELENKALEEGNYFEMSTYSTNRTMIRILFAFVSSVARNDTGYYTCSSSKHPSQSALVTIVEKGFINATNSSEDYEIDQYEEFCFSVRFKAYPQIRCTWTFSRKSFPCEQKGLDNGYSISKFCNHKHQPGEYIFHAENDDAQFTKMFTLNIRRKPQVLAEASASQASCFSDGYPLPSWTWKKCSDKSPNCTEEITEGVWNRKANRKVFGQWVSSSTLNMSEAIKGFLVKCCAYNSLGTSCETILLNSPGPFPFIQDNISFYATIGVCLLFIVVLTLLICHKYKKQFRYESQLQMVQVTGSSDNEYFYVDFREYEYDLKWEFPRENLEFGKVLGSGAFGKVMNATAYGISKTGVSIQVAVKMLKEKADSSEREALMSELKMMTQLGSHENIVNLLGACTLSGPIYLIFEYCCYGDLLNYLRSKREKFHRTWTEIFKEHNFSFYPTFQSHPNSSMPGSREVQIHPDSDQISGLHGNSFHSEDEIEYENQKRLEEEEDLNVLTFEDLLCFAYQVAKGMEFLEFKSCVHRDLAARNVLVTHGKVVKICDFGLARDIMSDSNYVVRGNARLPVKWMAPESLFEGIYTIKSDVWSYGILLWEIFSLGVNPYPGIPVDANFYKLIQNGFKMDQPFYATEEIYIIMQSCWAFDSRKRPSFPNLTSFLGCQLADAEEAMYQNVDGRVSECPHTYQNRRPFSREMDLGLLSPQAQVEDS
How it was run: as §2, with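 “plates. Kinase buffer: 50 mM HEPES pH 7.5, 10 mM MgCl2, 0.0015% Brij-35, 2 mM DTT.” for “plates.”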

A549 [4] = experiment: Induction of morphological changes in human A549 cells assessed as induction of chromatin condensation at 1.85 uM incubated for 12 hrs by acridine orange dye based inverted microscopy and fluorescence microscopy; type: functional, cell-based
How it was run: (§3)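 Untreated control included. A549 cells exposed 12 h at 1.85 μM, then single-stained with acridine orange. Nuclei and morphology examined by inverted and fluorescence microscopy.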

A549 [5] = experiment: Induction of morphological changes in human A549 cells assessed as induction of nucleus bright green staining at 1.85 uM incubated for 12 hrs by acridine orange dye based inverted microscopy and fluorescence microscopy; type: functional, cell-based; how it was run: as §3
A549 [6] = experiment: Induction of morphological changes in human A549 cells assessed as induction of apoptotic bodies at 1.85 uM incubated for 12 hrs by acridine orange dye based inverted microscopy and fluorescence microscopy; type: functional, cell-based; how it was run: as §3
A549 [7] = experiment: Induction of apoptosis in human A549 cells assessed as viable cell level at 3 uM incubated for 48 hrs by Annexin VFITC and propidium iodide staining based flow cytometry (reference value: 93.27%); type: functional
How it was run: (§4)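 A549 cells seeded in RPMI 1640 and treated 48 h at 3, 6 or 12 µM. Cells then stained with Annexin V-FITC plus propidium iodide, 30 min at 4 °C in the dark, and analysed on a FACS Calibur flow cytometer.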

A549 [8] = experiment: Induction of apoptosis in human A549 cells assessed as late apoptotic cell level at 3 uM incubated for 48 hrs by Annexin VFITC and propidium iodide staining based flow cytometry (reference value: 3.4%); type: functional; how it was run: as §4
A549 [9] = experiment: Induction of apoptosis in human A549 cells assessed as necrotic cell level at 3 uM incubated for 48 hrs by Annexin VFITC and propidium iodide staining based flow cytometry (reference value: 2.69%); type: functional; how it was run: as §4
A549 [10] = experiment: Induction of apoptosis in human A549 cells assessed as early apoptotic cell level at 6 uM incubated for 48 hrs by Annexin VFITC and propidium iodide staining based flow cytometry (reference value: 0.64%); type: functional; how it was run: as §4
A549 [11] = experiment: Induction of apoptosis in human A549 cells assessed as late apoptotic cell level at 6 uM incubated for 48 hrs by Annexin VFITC and propidium iodide staining based flow cytometry (reference value: 3.4%); type: functional; how it was run: as §4
A549 [12] = experiment: Induction of apoptosis in human A549 cells assessed as necrotic cell level at 6 uM incubated for 48 hrs by Annexin VFITC and propidium iodide staining based flow cytometry (reference value: 2.69%); type: functional; how it was run: as §4
A549 [13] = experiment: Induction of apoptosis in human A549 cells assessed as viable cell level at 12 uM incubated for 48 hrs by Annexin VFITC and propidium iodide staining based flow cytometry (reference value: 93.27%); type: functional; how it was run: as §4
A549 [14] = experiment: Induction of apoptosis in human A549 cells assessed as early apoptotic cell level at 12 uM incubated for 48 hrs by Annexin VFITC and propidium iodide staining based flow cytometry (reference value: 0.64%); type: functional; how it was run: as §4
A549 [15] = experiment: Induction of apoptosis in human A549 cells assessed as late apoptotic cell level at 12 uM incubated for 48 hrs by Annexin VFITC and propidium iodide staining based flow cytometry (reference value: 3.4%); type: functional; how it was run: as §4

IC50 [2]: 7.9 µM
IC50 [3]: 5.2 µM
Structure (SMILES): CNC(=O)c1cc(Oc2ccc(C3=NNC(c4cccc(Br)c4)C3)cc2)ccn1 (stereo not drawn)
Activity (A549 [1]): Dose-dependent effect
IC50 (A549 [1]; A549, 72 h): 2.84 µM
Activity (MCF7): Dose-dependent effect
IC50 (MCF7; MCF7, 72 h): 1.96 µM
Activity (A549 [4]): Active
Activity (A549 [5]): Active
Activity (A549 [6]): Active
Activity (A549 [7]): 88.8%
Activity (A549 [8]): 4.51%
Activity (A549 [9]): 4.49%
Activity (A549 [10]): 7.72%
Activity (A549 [11]): 9.11%
Activity (A549 [12]): 1.24%
Activity (A549 [13]): 75.55%
Activity (A549 [14]): 11.95%
Activity (A549 [15]): 10.05%
